ChEMBL document CHEMBL1799999, “N-benzoylated phenoxazines and phenothiazines: synthesis, antiproliferative activity, and inhibition of tubulin polymerization” (J Med Chem, 2011)
Calls of active or inactive are those of the source. No cut-off for these calls is given here.

Tests used:
ASPC1 = assay: Antiproliferative activity against human AsPC1 cells after 72 hrs by sulforhodamine staining method; assay type: functional; settings: ASPC1, 72 h
How it was run: (§1)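 Panel of 83 solid-tumour lines plus resting PBMC, run by the DTP NCI sulforhodamine B staining protocol. Compound exposure 72 h, concentrations from 0.0001 to 10 μM. GI50 taken per line; z-scores computed relative to the panel mean GI50.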

K562 [1] = assay: Cell cycle arrest in human K562 cells assessed as accumulation at G2/M phase at 0.003 to. 1 ug/ml after 24 hrs by flow cytometric analysis; assay type: functional, cell-based
How it was run: (§2)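 K562 cells (2 × 10^5/mL) exposed to graded concentrations for 24 h at 37 °C; vehicle DMSO/MeOH 1:1. Washed in PBS, fixed in ice-cold 70% ethanol, stained 30 min with propidium iodide 0.02 mg/mL plus RNase 0.2 mg/mL. DNA content read by flow cytometry with 488 nm excitation; G2/M fraction scored.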

A-375 = assay: Antiproliferative activity against human A375 cells after 72 hrs by sulforhodamine staining method; assay type: functional; settings: A-375, 72 h; how it was run: as §1
SK-OV-3 = assay: Antiproliferative activity against human SKOV3 cells after 48 hrs by alamar blue assay; assay type: functional, cell-based; settings: SK-OV-3, 48 h
How it was run: (§3)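 Cells seeded in growth medium and grown 24 h at 37 °C/5% CO2. 10 mM DMSO stocks diluted in half-log steps into medium, final DMSO 0.316%. After 45 h of compound exposure, AlamarBlue (resazurin) added for a further 3 h, giving 48 h total. Fluorescence read at 590 nm against untreated and cell-free blanks. At least two replicates; IC50 by nonlinear regression.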

COLO-678 = assay: Antiproliferative activity against human COLO-678 cells after 72 hrs by sulforhodamine staining method; assay type: functional; settings: COLO-678, 72 h; how it was run: as §1
[2] = Antiproliferative activity against human MDA-MB-436 cells after 72 hrs by sulforhodamine staining method; assay type: functional; settings: MDA-MB-436, 72 h; how it was run: as §1
[3] = Antiproliferative activity against human resting PBMC after 72 hrs by sulforhodamine staining method; assay type: cell-based; how it was run: as §1
IGROV-1 = assay: Antiproliferative activity against human IGROV1 cells after 72 hrs by sulforhodamine staining method; assay type: functional; settings: IGROV-1, 72 h; how it was run: as §1
cells = settings: Homo sapiens, 451Lu, 48 h
BXPC-3 = assay: Antiproliferative activity against human BxPC3 cells after 72 hrs by sulforhodamine staining method; assay type: functional; settings: BXPC-3, 72 h; how it was run: as §1
HT-29 = assay: Antiproliferative activity against human HT-29 cells after 72 hrs by sulforhodamine staining method; assay type: functional; settings: HT-29, 72 h; how it was run: as §1
HT-1080 = assay: Antiproliferative activity against human HT1080 cells after 72 hrs by sulforhodamine staining method; assay type: functional; settings: HT-1080, 72 h; how it was run: as §1
5637 = assay: Antiproliferative activity against human 5637 cells after 72 hrs by sulforhodamine staining method; assay type: functional; settings: Homo sapiens, 5637, 72 h; how it was run: as §1
SK-MEL-28 = assay: Antiproliferative activity against human SK-MEL-28 cells after 72 hrs by sulforhodamine staining method; assay type: functional; settings: SK-MEL-28, 72 h; how it was run: as §1
MG-63 = assay: Antiproliferative activity against human MG63 cells after 72 hrs by sulforhodamine staining method; assay type: functional; settings: MG-63, 72 h; how it was run: as §1
DLD-1 = assay: Antiproliferative activity against human DLD1 cells after 48 hrs by alamar blue assay; assay type: functional, cell-based; settings: DLD-1, 48 h; how it was run: as §3
MIA PaCa-2 = assay: Antiproliferative activity against human MIAPaCa2 cells after 72 hrs by sulforhodamine staining method; assay type: functional; settings: MIA PaCa-2, 72 h; how it was run: as §1
COLO 205 = assay: Antiproliferative activity against human COLO205 cells after 72 hrs by sulforhodamine staining method; assay type: functional; settings: COLO 205, 72 h; how it was run: as §1
SK-N-AS = assay: Antiproliferative activity against human SK-N-AS cells after 72 hrs by sulforhodamine staining method; assay type: functional; how it was run: as §1
K562 [4] = assay: Antiproliferative activity against human K562 cells after 48 hrs by hemocytometric analysis; assay type: functional, cell-based; settings: K562, 48 h
How it was run: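 K562 cells in RPMI 1640 with 10% FBS at 37 °C/5% CO2, plated at 2 × 10^5 cells/mL. Compounds in DMSO/methanol 1:1, final vehicle 0.5%. Cells counted in a Neubauer hemocytometer after 48 h and expressed as % of untreated control. Triplicate wells, three experiments; IC50 by nonlinear regression.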

[5] = Antiproliferative activity against human MT3 cells after 72 hrs by sulforhodamine staining method; assay type: functional; settings: MT-3, 72 h; how it was run: as §1
SW480 = assay: Antiproliferative activity against human SW480 cells after 48 hrs by alamar blue assay; assay type: functional, cell-based; settings: SW480, 48 h; how it was run: as §3
NCI-H460 = assay: Antiproliferative activity against human NCI-H460 cells after 48 hrs by alamar blue assay; assay type: functional, cell-based; settings: NCI-H460, 48 h; how it was run: as §3
K562 [6] = assay: Cell cycle arrest in human K562 cells assessed as accumulation at G2/M phase at 30 nM after 24 hrs by flow cytometric analysis; assay type: functional, cell-based; how it was run: as §2
BT-549 = assay: Antiproliferative activity against human BT549 cells after 48 hrs by alamar blue assay; assay type: functional, cell-based; settings: BT-549, 48 h; how it was run: as §3
RD = assay: Antiproliferative activity against human RD cells after 72 hrs by sulforhodamine staining method; assay type: functional; how it was run: as §1
Tubulin = Tubulin (Sus scrofa, UniProt P02554+P02550); assay: Inhibition of pig tubulin polymerization determined after 45 mins at 37 degC by turbidimetric analysis; assay type: protein assay
How it was run: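 Microtubule protein (80–90% tubulin with MAPs) from porcine brain, isolated by two cold/warm cycles. Buffer: 20 mM PIPES pH 6.8, 80 mM NaCl, 0.5 mM MgCl2, 1 mM EGTA, 1 mM DTT. Protein at 1.2 mg/mL (about 10 μM tubulin) with 0.6 mM GTP, 1% DMSO, 37 °C.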

SK-N-SH = assay: Antiproliferative activity against human SK-N-SH cells after 72 hrs by sulforhodamine staining method; assay type: functional; how it was run: as §1

In the case of `COc1ccc(C(=O)N2c3ccccc3Oc3cc(C#N)ccc32)cc1O`, the GI50 (ASPC1) is reported as greater than 10000 nM, the Activity (K562 [1]) is reported as “Active” and the GI50 (A-375) is reported as 2.7 nM. The IC50 (SK-OV-3) was 24 nM, the GI50 (COLO-678) was 62.3 nM and the GI50 [2] was 1130 nM. It also gave a GI50 at 72 h [3] greater than 10000 nM, a GI50 (IGROV-1) of 63.3 nM and an IC50 (cells) of 6 nM. For the same compound, the GI50 (BXPC-3) was 2250 nM, the GI50 (HT-29) was 5600 nM and the GI50 (HT-1080) was 2.6 nM. It also gave a GI50 5637 of 1.9 nM, a GI50 (SK-MEL-28) of 2 nM and a GI50 (MG-63) of 1.8 nM. It also gave an IC50 (DLD-1) of 16 nM, a GI50 (MIA PaCa-2) of 8410 nM and a GI50 (COLO 205) of 4260 nM. The GI50 (SK-N-AS) was 1.8 nM, the IC50 (K562 [4]) was 11 nM and the GI50 [5] was 95.1 nM. For the same compound, the IC50 (SW480) was 29 nM, the IC50 (NCI-H460) was 40 nM and the Activity (K562 [6]) was “Active”. It also gave an IC50 (BT-549) of 16 nM, a GI50 (RD) of 2 nM and an IC50 (Tubulin) of 520 nM. The GI50 (SK-N-SH) was 1.8 nM.
